Assay results as given in ChEMBL document CHEMBL3576784, “Azolylthioacetamide: A Highly Promising Scaffold for the Development of Metallo-β-lactamase Inhibitors” (ACS Med Chem Lett, 2015).
Calls of active or inactive are those of the source. The calls are words filed in the database; no cut-off is given here.

Assays:
[1] = biological target: Metallo-beta-lactamase type 2 (Bacteroides fragilis) (UniProt P25910); assay: Inhibition of Bacteroides fragilis metallo-beta-lactamase CcrA expressed in Escherichia coli BL21(DE3) up to 10 uM using cefazolin V substrate pre-incubated for 30 mins by Lineweaver-Burk plot method
[2] = Inhibition of metallo-beta-lactamase NDM1 (unknown origin) expressed in Escherichia coli BL21(DE3) up to 10 uM using cefazolin V substrate pre-incubated for 30 mins by Lineweaver-Burk plot method
[3] = biological target: Beta-lactamase L1 (Stenotrophomonas maltophilia) (UniProt P52700); assay: Inhibition of Stenotrophomonas maltophilia metallo-beta-lactamase L1 expressed in Escherichia coli BL21(DE3) up to 10 uM using cefazolin V substrate pre-incubated for 30 mins by Lineweaver-Burk plot method
[4] = biological target: Beta-lactamase L1 (Stenotrophomonas maltophilia) (UniProt P52700); assay: Inhibition of Stenotrophomonas maltophilia metallo-beta-lactamase L1 expressed in Escherichia coli BL21(DE3) assessed as cefalexin V antimicrobial MIC incubated at 37 degC for 12 hrs by macrodilution (tube) broth method (reference value: 8 ug/mL)
Outline: (§1)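 β-Lactam antibiotic MIC (μg/mL) against E. coli BL21(DE3) carrying plasmids pMSZ02-CcrA, pET26b-NDM-1, pET26b-ImiS or pET26b-L1. Measured with and without test compound at 16 μg/mL.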

[5] = Inhibition of metallo-beta-lactamase NDM1 (unknown origin) expressed in Escherichia coli BL21(DE3) assessed as cefalexin V antimicrobial MIC incubated at 37 degC for 12 hrs by macrodilution (tube) broth method (reference value: 4 ug/mL); outline: as §1
[6] = biological target: Metallo-beta-lactamase type 2 (Bacteroides fragilis) (UniProt P25910); assay: Inhibition of Bacteroides fragilis metallo-beta-lactamase CcrA expressed in Escherichia coli BL21(DE3) assessed as cefalexin V antimicrobial MIC incubated at 37 degC for 12 hrs by macrodilution (tube) broth method (reference value: 4 ug/mL); outline: as §1
[7] = biological target: Beta-lactamase (Aeromonas veronii) (UniProt O31272); assay: Inhibition of Aeromonas veronii metallo-beta-lactamase ImiS expressed in Escherichia coli BL21(DE3) assessed as imipenem antimicrobial MIC incubated at 37 degC for 12 hrs by macrodilution (tube) broth method; outline: as §1
[8] = biological target: T1, Beta-lactamase IMP-1 (Pseudomonas aeruginosa) (UniProt Q8G9Q0); assay: Inhibition of Pseudomonas aeruginosa metallo-beta-lactamase IMP1 expressed in Escherichia coli BL21(DE3) assessed as imipenem antimicrobial MIC incubated at 37 degC for 12 hrs by macrodilution (tube) broth method (reference value: […] ug/mL)
T1 sequence (whole entry): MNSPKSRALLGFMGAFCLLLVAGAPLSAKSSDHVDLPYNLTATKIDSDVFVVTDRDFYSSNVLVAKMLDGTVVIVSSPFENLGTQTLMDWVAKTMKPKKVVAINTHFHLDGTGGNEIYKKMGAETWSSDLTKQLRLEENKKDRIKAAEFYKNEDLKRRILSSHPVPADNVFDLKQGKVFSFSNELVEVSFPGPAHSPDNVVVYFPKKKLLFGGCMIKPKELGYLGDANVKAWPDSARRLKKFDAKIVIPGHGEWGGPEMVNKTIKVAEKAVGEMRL

Klebsiella pneumoniae = assay: Inhibition of Klebsiella pneumoniae metallo-beta-lactamase expressed in Escherichia coli BL21(DE3) assessed as imipenem antimicrobial MIC incubated at 37 degC for 12 hrs by macrodilution (tube) broth method

Chain of Metallo-beta-lactamase type 2 (Bacteroides fragilis) (P25910 whole entry): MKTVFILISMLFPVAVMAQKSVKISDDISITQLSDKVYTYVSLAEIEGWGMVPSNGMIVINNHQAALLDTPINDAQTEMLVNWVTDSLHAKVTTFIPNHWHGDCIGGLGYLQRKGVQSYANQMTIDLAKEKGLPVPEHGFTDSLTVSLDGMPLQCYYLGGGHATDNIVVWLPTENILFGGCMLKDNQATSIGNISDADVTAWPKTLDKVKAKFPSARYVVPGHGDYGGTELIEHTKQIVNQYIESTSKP
Chain of Beta-lactamase L1 (Stenotrophomonas maltophilia) (P52700 34-290 limits assumed): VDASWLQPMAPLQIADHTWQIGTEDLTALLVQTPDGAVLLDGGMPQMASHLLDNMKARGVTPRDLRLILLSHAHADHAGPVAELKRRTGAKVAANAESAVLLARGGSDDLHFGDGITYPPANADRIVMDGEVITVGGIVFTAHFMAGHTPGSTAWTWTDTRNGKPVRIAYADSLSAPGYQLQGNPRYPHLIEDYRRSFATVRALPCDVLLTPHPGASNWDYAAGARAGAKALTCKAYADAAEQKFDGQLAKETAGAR
Chain of Beta-lactamase (Aeromonas veronii) (O31272 as listed by the source): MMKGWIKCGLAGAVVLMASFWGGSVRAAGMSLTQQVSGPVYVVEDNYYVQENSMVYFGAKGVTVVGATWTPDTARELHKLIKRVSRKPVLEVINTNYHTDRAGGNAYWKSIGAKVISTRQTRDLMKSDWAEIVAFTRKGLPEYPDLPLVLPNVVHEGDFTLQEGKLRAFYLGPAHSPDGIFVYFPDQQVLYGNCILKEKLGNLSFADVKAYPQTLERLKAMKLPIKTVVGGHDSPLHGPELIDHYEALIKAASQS

In the case of `O=C(O)CCc1nnc(SCC(=O)Nc2nc3ccccc3[nH]2)[nH]1`, the inhibition [1] is reported as “inactive”, the inhibition [2] is reported as “inactive” and the inhibition [3] is reported as “inactive”.
For `O=C(CSc1nnc(-c2ccccc2C(=O)O)[nH]1)Nc1ccc(Cl)cc1`, the inhibition [1] was “inactive”, the inhibition [2] was “inactive” and the inhibition [3] was “inactive”. It also gave an MIC [4] of 8 µg/mL, an MIC [5] of 4 µg/mL and an MIC [6] of less than 0.125 µg/mL. The MIC [7] was 0.5 µg/mL, the MIC [8] was 0.25 µg/mL and the MIC (Klebsiella pneumoniae) was 0.5 µg/mL.
For `O=C(O)CCCc1nnc(SCC(=O)Nc2nc3ccccc3[nH]2)[nH]1`, the inhibition [1] was “inactive”, the inhibition [2] was “inactive” and the inhibition [3] was “inactive”.
With `O=C(CSc1nnc(-c2ccccc2C(=O)O)[nH]1)Nc1cccc([N+](=O)[O-])c1` the inhibition [1] was “inactive”, the inhibition [2] was “inactive” and the inhibition [3] was “inactive”. The MIC [4] was 8 µg/mL, the MIC [5] was 4 µg/mL and the MIC [6] was 2 µg/mL. It also gave an MIC [7] of 0.25 µg/mL, an MIC [8] of less than 0.125 µg/mL and an MIC (Klebsiella pneumoniae) of 0.5 µg/mL.
In the case of `O=C(CSc1nnc(-c2ccccc2C(=O)O)[nH]1)Nc1ccc([N+](=O)[O-])cc1`, the inhibition [1] is reported as “inactive”, the inhibition [2] is reported as “inactive” and the inhibition [3] is reported as “inactive”. It also gave an MIC [4] of 16 µg/mL, an MIC [5] of 4 µg/mL and an MIC [6] of 2 µg/mL. The MIC [7] was 0.5 µg/mL, the MIC [8] was 0.25 µg/mL and the MIC (Klebsiella pneumoniae) was 0.5 µg/mL.
With `O=C(CSc1nnc(-c2ccccc2C(=O)O)[nH]1)NCc1ccccc1` the inhibition [1] was “inactive”, the inhibition [2] was “inactive” and the inhibition [3] was “inactive”. The MIC [4] was 16 µg/mL, the MIC [5] was 4 µg/mL and the MIC [6] was 4 µg/mL. The MIC [7] was 1 µg/mL, the MIC [8] was less than 0.125 µg/mL and the MIC (Klebsiella pneumoniae) was 0.5 µg/mL.
For `O=C(CSc1nnc(-c2ccccc2C(=O)O)[nH]1)Nc1ccccc1`, the inhibition [1] was “inactive”, the inhibition [2] was “inactive” and the inhibition [3] was “inactive”. For the same compound, the MIC [4] was 8 µg/mL, the MIC [5] was 4 µg/mL and the MIC [6] was 4 µg/mL. It also gave an MIC [7] of 1 µg/mL, an MIC [8] of 0.25 µg/mL and an MIC (Klebsiella pneumoniae) of 0.5 µg/mL.
In the case of `O=C(CSc1nnc(-c2ccccc2C(=O)O)[nH]1)Nc1ccccc1[N+](=O)[O-]`, the inhibition [1] is reported as “inactive”, the inhibition [2] is reported as “inactive” and the inhibition [3] is reported as “inactive”. The MIC [4] was greater than 128 µg/mL, the MIC [5] was 4 µg/mL and the MIC [6] was 0.25 µg/mL. For the same compound, the MIC [7] was less than 0.125 µg/mL, the MIC [8] was less than 0.125 µg/mL and the MIC (Klebsiella pneumoniae) was 0.5 µg/mL.
For `O=C(CSc1nnc(-c2ccccc2C(=O)O)[nH]1)Nc1ccccc1Cl`, the inhibition [1] was “inactive”, the inhibition [2] was “inactive” and the inhibition [3] was “inactive”. It also gave an MIC [4] of 64 µg/mL, an MIC [5] of 4 µg/mL and an MIC [6] of 2 µg/mL. The MIC [7] was 0.25 µg/mL, the MIC [8] was less than 0.125 µg/mL and the MIC (Klebsiella pneumoniae) was 0.5 µg/mL.
For `O=C(CSc1nnc(-c2ccccc2C(=O)O)[nH]1)Nc1nc2ccccc2[nH]1`, the inhibition [1] was “inactive”, the inhibition [2] was “inactive” and the inhibition [3] was “inactive”. It also gave an MIC [4] of 8 µg/mL, an MIC [5] of 4 µg/mL and an MIC [6] of 4 µg/mL. It also gave an MIC [7] of 1 µg/mL, an MIC [8] of 0.25 µg/mL and an MIC (Klebsiella pneumoniae) of 0.5 µg/mL.
In the case of `O=C(O)CCc1nnc(SCC(=O)Nc2ccccc2)[nH]1`, the inhibition [1] is reported as “inactive”, the inhibition [2] is reported as “inactive” and the inhibition [3] is reported as “inactive”.
For `O=C(CSc1nnc(-c2ccccc2C(=O)O)[nH]1)Nc1nc2ccccc2s1`, the inhibition [1] was “inactive”, the inhibition [2] was “inactive” and the inhibition [3] was “inactive”. For the same compound, the MIC [4] was 8 µg/mL, the MIC [5] was 4 µg/mL and the MIC [6] was less than 0.125 µg/mL. For the same compound, the MIC [7] was 1 µg/mL, the MIC [8] was less than 0.125 µg/mL and the MIC (Klebsiella pneumoniae) was 0.5 µg/mL.
With `O=C(O)CCc1nnc(SCC(=O)Nc2nc3ccccc3s2)[nH]1` the inhibition [1] was “inactive”, the inhibition [2] was “inactive” and the inhibition [3] was “inactive”.
In the case of `O=C(CSc1nnc(-c2ccccc2C(=O)O)[nH]1)Nc1cccc(Cl)c1`, the inhibition [1] is reported as “inactive”, the inhibition [2] is reported as “inactive” and the inhibition [3] is reported as “inactive”. The MIC [4] was 64 µg/mL, the MIC [5] was 4 µg/mL and the MIC [6] was 0.5 µg/mL. For the same compound, the MIC [7] was less than 0.125 µg/mL, the MIC [8] was less than 0.125 µg/mL and the MIC (Klebsiella pneumoniae) was 0.5 µg/mL.
For `O=C(O)CCc1nnc(SCC(=O)Nc2ccc(Cl)cc2)[nH]1`, the inhibition [1] was “inactive”, the inhibition [2] was “inactive” and the inhibition [3] was “inactive”.
